Test results from ChEMBL document CHEMBL1142136, “Contribution of target gene mutations and efflux to decreased susceptibility of Salmonella enterica serovar typhimurium to fluoroquinolones and other antimicrobials” (2007).
Converted amounts (≈) assume the structure as drawn.

Columns and labels:
Type in all cases: functional, Salmonella enterica subsp. enterica serovar Typhimurium
[1] = system: Salmonella typhimurium; assay: Antimicrobial activity against Salmonella enterica serovar Typhimurium S21-2 tolC::Kan with GyrA S83F, ParC S80I mutation
In short: (§1)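 MICs measured by broth microdilution on the Sensititre automated system and interpreted by CLSI broth microdilution standards. Ciprofloxacin was also tested by agar dilution, widening the range to 0.0075–128 μg/ml. Quality control strains were E. coli ATCC 25922 and 35218, E. faecalis ATCC 29212, S. aureus ATCC 29213 and P. aeruginosa ATCC 27853.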

[2] = system: Salmonella typhimurium; assay: Antimicrobial activity against Salmonella enterica serovar Typhimurium CS9 acrAB::Kan with GyrA S83F, D87N, ParC S80I mutation; in short: as §1
[3] = system: Salmonella typhimurium; assay: Antimicrobial activity against Salmonella enterica serovar Typhimurium S21; in short: as §1
[4] = system: Salmonella typhimurium; assay: Antimicrobial activity against Salmonella enterica serovar Typhimurium S21-3 acrAB::Kan with GyrA S83F, ParC S80I mutation; in short: as §1
[5] = system: Salmonella typhimurium; assay: Antimicrobial activity against Salmonella enterica serovar Typhimurium S21-1 GyrA S83F mutant; in short: as §1
[6] = system: Salmonella typhimurium; assay: Antimicrobial activity against Salmonella enterica serovar Typhimurium CHS38 acrAB::Kan with GyrA D87G mutation; in short: as §1
[7] = system: Salmonella typhimurium; assay: Antimicrobial activity against Salmonella enterica serovar Typhimurium S21-2 acrAB::Kan with GyrA S83F, ParC S80I mutation; in short: as §1
[8] = system: Salmonella typhimurium; assay: Antimicrobial activity against Salmonella enterica serovar Typhimurium CS1 with GyrA S83F, D87N, ParC S80I mutation; in short: as §1
[9] = system: Salmonella typhimurium; assay: Antimicrobial activity against Salmonella enterica serovar Typhimurium S21-2 with GyrA S83F, ParC S80I mutation; in short: as §1
[10] = system: Salmonella typhimurium; assay: Antimicrobial activity against Salmonella enterica serovar Typhimurium S21 gyrA+; in short: as §1
[11] = system: Salmonella typhimurium; assay: Antimicrobial activity against Salmonella enterica serovar Typhimurium S21-1 tolC::Kan with GyrA S83F mutation; in short: as §1
[12] = system: Salmonella typhimurium; assay: Antimicrobial activity against Salmonella enterica serovar Typhimurium S21-3 tolC::Kan with GyrA S83F, ParC S80I mutation; in short: as §1
[13] = system: Salmonella typhimurium; assay: Antimicrobial activity against Salmonella enterica serovar Typhimurium CHS18 with GyrA S38F mutation; in short: as §1
[14] = system: Salmonella typhimurium; assay: Antimicrobial activity against Salmonella enterica serovar Typhimurium CS3 gyrA+ with GyrA S83F, D87N, ParC S80I mutation; in short: as §1
[15] = system: Salmonella typhimurium; assay: Antimicrobial activity against Salmonella enterica serovar Typhimurium CS3 tolC::Kan with GyrA S83F, D87N, parC S80I mutation; in short: as §1
[16] = system: Salmonella typhimurium; assay: Antimicrobial activity against Salmonella enterica serovar Typhimurium CS3 acrAB::Kan with GyrA S83F, D87N, ParC S80I mutation; in short: as §1
[17] = system: Salmonella typhimurium; assay: Antimicrobial activity against Salmonella enterica serovar Typhimurium CHS14 gyrA+ with GyrA D87G mutation; in short: as §1
[18] = system: Salmonella typhimurium; assay: Antimicrobial activity against Salmonella enterica serovar Typhimurium CS1 tolC::Kan with GyrA S83F, D87N, ParC S80I mutation; in short: as §1
[19] = system: Salmonella typhimurium; assay: Antimicrobial activity against Salmonella enterica serovar Typhimurium CS3 with GyrA S83F, D87N, ParC S80I mutation; in short: as §1
[20] = system: Salmonella typhimurium; assay: Antimicrobial activity against Salmonella enterica serovar Typhimurium S21-3 gyrA+ with ParC S80I mutation; in short: as §1
[21] = system: Salmonella typhimurium; assay: Antimicrobial activity against Salmonella enterica serovar Typhimurium CHS38 tolC::Kan with GyrA D87G mutation; in short: as §1
[22] = system: Salmonella typhimurium; assay: Antimicrobial activity against Salmonella enterica serovar Typhimurium CS9 tolC::Kan with GyrA S83F, D87N, ParC S80I mutation; in short: as §1
[23] = system: Salmonella typhimurium; assay: Antimicrobial activity against Salmonella enterica serovar Typhimurium CHS18 acrAB::Kan with GyrA S38F mutation; in short: as §1
[24] = system: Salmonella typhimurium; assay: Antimicrobial activity against Salmonella enterica serovar Typhimurium S21-4 tolC::Kan with GyrA S83F, ParC S80I mutation; in short: as §1
[25] = system: Salmonella typhimurium; assay: Antimicrobial activity against Salmonella enterica serovar Typhimurium S21 acrAB::Kan
In short: (§2)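 MICs by automated broth microdilution panels, interpreted to CLSI broth microdilution standards. Ciprofloxacin additionally tested by agar dilution across 0.0075 to 128 μg/ml. Quality control strains: E. coli ATCC 25922 and 35218, Enterococcus faecalis ATCC 29212, S. aureus ATCC 29213, P. aeruginosa ATCC 27853. Test strains are kanamycin-marked deletion mutants of ground-beef isolate S21.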

[26] = system: Salmonella typhimurium; assay: Antimicrobial activity against Salmonella enterica serovar Typhimurium CHS14 tolC::Kan with GyrA D87G mutant; in short: as §1
[27] = system: Salmonella typhimurium; assay: Antimicrobial activity against Salmonella enterica serovar Typhimurium CHS38 with GyrA D87G mutation; in short: as §1
[28] = system: Salmonella typhimurium; assay: Antimicrobial activity against Salmonella enterica serovar Typhimurium CHS14 with GyrA D87G mutation; in short: as §1
[29] = system: Salmonella typhimurium; assay: Antimicrobial activity against Salmonella enterica serovar Typhimurium CHS18 gyrA+ with GyrA S38F mutation; in short: as §1
[30] = system: Salmonella typhimurium; assay: Antimicrobial activity against Salmonella enterica serovar Typhimurium CHS18 tolC::Kan with GyrA S38F mutation; in short: as §1
[31] = system: Salmonella typhimurium; assay: Antimicrobial activity against Salmonella enterica serovar Typhimurium S21-2 gyrA+ with ParC S80I mutation; in short: as §1
[32] = system: Salmonella typhimurium; assay: Antimicrobial activity against Salmonella enterica serovar Typhimurium S21-4 with GyrA S83F, ParC S80I mutation; in short: as §1
[33] = system: Salmonella typhimurium; assay: Antimicrobial activity against Salmonella enterica serovar Typhimurium CHS14 acrAB::Kan with GyrA D87G mutation; in short: as §1
[34] = system: Salmonella typhimurium; assay: Antimicrobial activity against Salmonella enterica serovar Typhimurium CS1 gyrA+ with GyrA S83F, D87N, ParC S80I mutation; in short: as §1
[35] = system: Salmonella typhimurium; assay: Antimicrobial activity against Salmonella enterica serovar Typhimurium S21-1 gyrA+; in short: as §1
[36] = system: Salmonella typhimurium; assay: Antimicrobial activity against Salmonella enterica serovar Typhimurium CS9 with GyrA S83F, D87N, ParC S80I mutation; in short: as §1
[37] = system: Salmonella typhimurium; assay: Antimicrobial activity against Salmonella enterica serovar Typhimurium S21-4 gyrA+ with ParC S80I mutation; in short: as §1
[38] = system: Salmonella typhimurium; assay: Antimicrobial activity against Salmonella enterica serovar Typhimurium CS9 gyrA+ with GyrA S83F, D87N, ParC S80I mutation; in short: as §1
[39] = system: Salmonella typhimurium; assay: Antimicrobial activity against Salmonella enterica serovar Typhimurium S21-3 with GyrA S83F, ParC S80I mutation; in short: as §1
[40] = system: Salmonella typhimurium; assay: Antimicrobial activity against Salmonella enterica serovar Typhimurium CS1 acrAB::Kan with GyrA S83F, D87N, ParC S80I mutation; in short: as §1
[41] = system: Salmonella typhimurium; assay: Antimicrobial activity against Salmonella enterica serovar Typhimurium S21 tolC::Kan; in short: as §2
[42] = system: Salmonella typhimurium; assay: Antimicrobial activity against Salmonella enterica serovar Typhimurium S21-4 acrAB::Kan with GyrA S83F, ParC S80I mutation; in short: as §1
[43] = system: Salmonella typhimurium; assay: Antimicrobial activity against Salmonella enterica serovar Typhimurium CHS38 gyrA+ with GyrA D87G mutation; in short: as §1
[44] = system: Salmonella typhimurium; assay: Antimicrobial activity against Salmonella enterica serovar Typhimurium GyrA S21-1 acrAB::Kan with GyrA S83F mutation; in short: as §1

CCn1cc(C(=O)O)c(=O)c2cc(F)c(N3CCNCC3)nc21 [ENOXACIN]
MIC [1]: 0.12 µg/mL (≈ 0.375 µM) | MIC [2]: 4 µg/mL (≈ 12.5 µM) | MIC [3]: 0.06 µg/mL (≈ 0.187 µM) | MIC [4]: 0.25 µg/mL (≈ 0.78 µM) | MIC [5]: 0.5 µg/mL (≈ 1.56 µM) | MIC [6]: 0.03 µg/mL (≈ 0.0937 µM) | MIC [7]: 0.12 µg/mL (≈ 0.375 µM) | MIC [8]: 16 µg/mL (≈ 49.9 µM) | MIC [9]: 8 µg/mL (≈ 25 µM) | MIC [10]: 0.06 µg/mL (≈ 0.187 µM) | MIC [11]: 0.06 µg/mL (≈ 0.187 µM) | MIC [12]: 0.12 µg/mL (≈ 0.375 µM) | MIC [13]: 0.5 µg/mL (≈ 1.56 µM) | MIC [14]: 0.06 µg/mL (≈ 0.187 µM) | MIC [15]: 4 µg/mL (≈ 12.5 µM) | MIC [16]: 4 µg/mL (≈ 12.5 µM) | MIC [17]: 0.06 µg/mL (≈ 0.187 µM) | MIC [18]: 4 µg/mL (≈ 12.5 µM) | MIC [19]: 16 µg/mL (≈ 49.9 µM) | MIC [20]: 2 µg/mL (≈ 6.24 µM) | MIC [21]: < 0.015 µg/mL | MIC [22]: 4 µg/mL (≈ 12.5 µM) | MIC [23]: 0.25 µg/mL (≈ 0.78 µM) | MIC [24]: 0.12 µg/mL (≈ 0.375 µM) | MIC [25]: < 0.015 µg/mL | MIC [26]: < 0.015 µg/mL | MIC [27]: 0.12 µg/mL (≈ 0.375 µM) | MIC [28]: 1 µg/mL (≈ 3.12 µM) | MIC [29]: 0.12 µg/mL (≈ 0.375 µM) | MIC [30]: 0.03 µg/mL (≈ 0.0937 µM) | MIC [31]: 1 µg/mL (≈ 3.12 µM) | MIC [32]: > 16 µg/mL | MIC [33]: 0.03 µg/mL (≈ 0.0937 µM) | MIC [34]: 0.06 µg/mL (≈ 0.187 µM) | MIC [35]: 0.06 µg/mL (≈ 0.187 µM) | MIC [36]: 16 µg/mL (≈ 49.9 µM) | MIC [37]: 4 µg/mL (≈ 12.5 µM) | MIC [38]: 0.06 µg/mL (≈ 0.187 µM) | MIC [39]: > 16 µg/mL | MIC [40]: 4 µg/mL (≈ 12.5 µM) | MIC [41]: < 0.015 µg/mL | MIC [42]: 0.12 µg/mL (≈ 0.375 µM) | MIC [43]: < 0.015 µg/mL | MIC [44]: 0.06 µg/mL (≈ 0.187 µM)
